Screening data (PubChem BioAssay)
Mot1-301 SUMO: SUMOylation pathway inhibition by Mot1-301 growth rescue; S. cerevisiae Mot1-301 growth rescue, ATP luminescence, 38.5C; percent above DMSO median, 100 means doubled; growth rescue, % at 18.8 µM; 1% of 320,000 active;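 active = every valid replicate shows activation above 250% relative to neutral control wells; inactive = the rest, any valid replicate at or below 250%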
Cardiac RTF inh: cardiac RTF calcium desensitization | 0.12% of 340,000 active | IANBD-labeled cardiac RTF, Ca2+ fluorescence | inhibition, % at 7.15 µM;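 active = inhibition above the mean inhibition of all tested compounds plus 3 SD, cut at about 17% in these data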;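 note: assay run at fixed EC70 calcium of 1.6 mM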
UCH37 DUB inh: blocks the human deubiquitinase UCH37. inhibition, % (test concentration not listed). Q9Y5K5. AID 588478. 0.33% of 330,000 active. purified proteasome/UCH37, Ub-AMC cleavage fluorescence;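 active = mean inhibition over replicate wells above about 20%, limit read from the data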
Target sequence (Q9Y5K5 whole entry, looked up): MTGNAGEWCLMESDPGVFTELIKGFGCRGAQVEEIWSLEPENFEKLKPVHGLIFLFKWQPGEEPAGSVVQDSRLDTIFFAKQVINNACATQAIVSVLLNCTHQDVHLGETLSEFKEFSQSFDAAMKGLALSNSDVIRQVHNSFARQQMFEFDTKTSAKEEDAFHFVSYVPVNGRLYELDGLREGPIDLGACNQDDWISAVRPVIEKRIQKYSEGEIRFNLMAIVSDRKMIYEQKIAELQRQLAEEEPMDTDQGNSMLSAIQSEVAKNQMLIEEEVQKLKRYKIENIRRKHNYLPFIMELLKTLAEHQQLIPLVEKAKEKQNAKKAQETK
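Material: Human UCH37 enzyme supplied as purified proteasome complex | Schedule: 30 min preincubation with enzyme, 25 min cleavage at room temperature | Detection: AMC fluorescence 355/460 nm | Measure: % inhibition of Ub-AMC cleavage fluorescence | Controls: Wells without proteasome as full block, compound-free enzyme plus substrate as uninhibited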
ARNT-TACC3 inh: disrupts binding between human ARNT and TACC3; Q9Y6A5; AlphaScreen His-ARNT PAS-B/GST-TACC3 binding, luminescence; TACC3 fragment carries E629A point mutation; inhibition, % at 9.99 µM; 0.66% of 390,000 active; AID 623870;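 active = mean inhibition of replicates at least 50% and at least half of replicates each reaching 50%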
cardiac RTF act: increases calcium sensitivity of human cardiac regulated thin filaments; P19429+P45379; IANBD-labeled TnC RTF fluorescence at EC20 calcium; 0% EC20 calcium, 100% full calcium; activation, % at 7.2 µM; 0.24% of 340,000 active;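 active = activation above the mean over all tested compounds plus 3 SD, cut at about 30% in these data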;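 note: rise in fluorescence read as greater calcium sensitivity of cardiac thin filaments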
Efflux pump inh: inhibitors of Candida antifungal efflux pumps expressed in yeast; S. cerevisiae Candida pump triplex, Nile Red efflux; inhibition, % at 10 µM; 0.44% of 330,000 active;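 active = plate passing quality check with inhibition over a set limit, or well fluorescence over plate mean plus 4 SD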;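 note: Nile Red retained in pooled yeast measured as flow cytometry median fluorescence; higher means more Nile Red kept so more efflux inhibition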
UCH37 reconfirm: UCH37 Ub-AMC cleavage inhibition, confirmed; shares compounds with UCH37 DUB inh; Proteasome-bound UCH37, Ub-AMC cleavage fluorescence; inhibition, % at 20 µM; 27% of 480 active;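 active = average inhibition over replicates above about 50%, so the earlier screening hit is confirmed, limit read from the data; inactive = the rest, counted as false positives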;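 note: based on cleavage rate fitted by regression over a 30 min kinetic read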
AlphaScreen ctr: AlphaScreen artifact in ARNT/TACC3 counter-screen; His-ARNT PASB-GST AlphaScreen artifact counter-screen, luminescence; shares compounds with ARNT-TACC3 inh; AC50, µM (doses to about 68 µM); 50% of 1,200 active;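 active = every separate test run was called active for a drop in luminescence, with AC50 within twice the top valid dose, actives reach about 71 µM in these data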
Hits are given with their value; - = inactive; . = no result given; + = active, no number. Most compounds without a hit are left out; they make up all but 2.1% or so of the library.

SMILES | Mot1-301 SUMO | Cardiac RTF inh | UCH37 DUB inh | ARNT-TACC3 inh | cardiac RTF act | Efflux pump inh | AlphaScreen ctr | others
CN(C)/C=C/C1=C([N+](=O)[O-])C(c2cccc([N+](=O)[O-])c2)NC(=O)N1 (centres undefined) | - | - | 27 | - | - | - | . | UCH37 reconfirm=-
Cn1c(=S)n(N=Cc2cccs2)c2ccccc21 | . | . | - | . | . | . | .
CCOC(=O)c1sc(=S)n(CC)c1N | - | - | 52 | - | - | - | . | UCH37 reconfirm=-
O=C(O)CC1S/C(=N/N=C/C=C/c2ccccc2)NC1=O (centres undefined) | - | - | 25 | - | - | - | . | UCH37 reconfirm=-
O=c1cc(-c2ccc(O)cc2)oc2c(O)c(O)c(O)c(O)c12 | - | - | 69 | 53 | - | - | - | UCH37 reconfirm=-
CC(OC(=O)Cc1c(F)cccc1Cl)C(=O)NC1(C#N)CCCCC1 (centres undefined) | - | - | - | + | - | - | -
C=CCON=CC1C(=O)CC(C)(C)CC1=O | . | . | - | . | . | . | .
NC(=NOC(=O)c1ccc(Cl)cc1)c1ncc([N+](=O)[O-])s1 | . | . | - | . | . | . | .
CCC(NC(=O)c1cc(COc2ccc(Cl)cc2OC)on1)c1ccncc1 (centres undefined) | - | - | - | - | - | - | .
Oc1ccc(C2=Nn3c(nnc3-c3ccco3)SC2)cc1O | - | - | - | 70 | - | - | -
CC(CC(=O)Nc1ccc([N+](=O)[O-])cc1)=NNC(=O)C1C2CCCCC21 (centres undefined) | . | . | - | . | . | . | .
COc1cc(/C=N/NC(=O)C2=NNC(=O)C2C)ccc1O (centres undefined) | - | - | . | - | - | - | .
O=[N+]([O-])c1ccc(N=Nc2ccc(O)cc2O)cc1 | - | - | 25 | - | - | - | . | UCH37 reconfirm=-
COc1ccc(OCc2cc(C(=O)NC(C)Cc3cccnc3)no2)c(Cl)c1 (centres undefined) | - | - | - | - | - | - | .
CC1=CC(=N/N=C2/NC(=O)C(CC(=O)Nc3ccccc3F)S2)CC(C)(C)C1 (centres undefined) | . | . | - | . | . | . | .
CCc1ccc(C(=O)NNc2ccc(S(N)(=O)=O)cc2)cc1 | - | . | - | - | . | - | .
Cc1cc2c(nc1C)CCCN2C[C@@H](C)ON=C1[C@H]2CCn3c(=O)n(-c4ccccc4)c(=O)n3[C@H]2[C@H](O)[C@@H]2O[C@H]12 | . | . | - | . | . | . | .
O=Cc1cccn1-c1c(C(=O)O)cnn1-c1ccccc1 | - | - | - | - | - | - | .
O=C(NN=Cc1ccc(Br)cc1)c1ccc(Br)o1 | . | . | - | . | . | . | .
COc1ccc(N(CC(=O)NN=Cc2ccc(C(=O)O)cc2)S(=O)(=O)c2ccc(NC(C)=O)cc2)cc1 | . | . | - | . | . | . | .
CCCNC(=O)Nc1ccc2c(c1)OC[C@H](C)N(C(=O)c1ccccc1F)C[C@@H](C)[C@@H](OC)CN(C)C2=O | . | . | . | 53 | . | . | -
O=C(NC1(O)C(=O)c2ccccc2C1=O)c1ccc(C(F)(F)F)cc1 | - | . | 79 | . | . | - | . | UCH37 reconfirm=69
O=C(CCN1C(=O)S/C(=C\c2ccccc2)C1=O)Nc1ccc(O)cc1C(=O)O | - | - | - | - | - | - | .
Cc1cc2c(NC(=O)CC(C)(C)CC(=O)O)cccc2nn1 | - | - | - | 27 | - | - | -
O=C(O)/C=C/c1ccc([N+](=O)[O-])o1 | - | - | - | - | - | - | .
SMILES | Mot1-301 SUMO | Cardiac RTF inh | UCH37 DUB inh | ARNT-TACC3 inh | cardiac RTF act | Efflux pump inh | AlphaScreen ctr | others
S=c1[nH]nc(-c2cccs2)n1N=Cc1cccs1 | . | . | - | . | . | . | .
CCOc1ccccc1C(=O)OCC(=O)Nc1nnc(-c2ccccc2)o1 | - | - | - | 54 | - | - | -
Cc1cccnc1Nc1nc(-c2ccccn2)cs1 | . | - | - | 69 | - | - | 5.3µM
COc1ccc(Cl)cc1NC(=O)CC(C)=NNC(=O)c1ccccc1[N+](=O)[O-] | . | . | - | . | . | . | .
NNC(=O)c1ccc(O)cc1O | - | - | - | 56 | - | - | -
CCCCNC(=O)c1onc(CSc2ccc(Cl)cc2)c1C(=O)NCCCC | - | - | 36 | - | - | - | . | UCH37 reconfirm=-
O=C(COC(=O)c1ccc([N+](=O)[O-])s1)Nc1ccc(F)cc1 | - | - | 67 | - | - | - | . | UCH37 reconfirm=77
Cc1ccc(C(=O)ON=Cc2ccc(N3CCCCC3)c([N+](=O)[O-])c2)cc1 | . | . | 40 | . | . | . | . | UCH37 reconfirm=-
O=S(=O)(Nc1ccc2c(c1)CCC2)c1cccs1 | - | - | - | - | - | - | .
CC(=NNC(=O)Cc1cc(=O)[nH][nH]1)c1ccc([N+](=O)[O-])cc1 | . | . | - | . | . | . | .
NC1=CC(=O)C(=O)c2ccccc21 | . | - | 44 | 18 | - | . | . | UCH37 reconfirm=58
c1ccc(-c2nnc(-c3ccccn3)nc2Nc2cnc3ccccc3n2)cc1 | . | . | . | . | . | . | 0.76µM
COc1cc(/C=C2\S/C(=N/S(=O)(=O)c3ccccc3)NC2=O)c([N+](=O)[O-])cc1OC | - | - | 23 | 9.7 | - | - | -
COc1ccc2c(c1)CCCC2=NNC(=O)c1ccoc1C | . | . | - | . | . | . | .
CCOC(=O)c1c(N=CC2C(=O)CC(C)(C)CC2=O)sc2c1CCCC2 | . | . | - | . | . | . | .
O=C(CN(c1ccc([N+](=O)[O-])cc1)S(=O)(=O)c1ccccc1)N1CCCCC1 | - | - | . | - | - | - | .
CCN(CC)c1ccc(Nc2nc(N3CCOCC3)c3ccccc3n2)cc1 | - | - | - | 55 | - | - | 5.7µM
O=C(COC(=O)c1ccc([N+](=O)[O-])s1)NCc1ccccc1 | - | - | 39 | 26 | - | - | - | UCH37 reconfirm=-
O=S(=O)(N[C@@H]1CC[C@H](CCn2cc(-c3ccccn3)nn2)O[C@H]1CO)c1cccc(F)c1 | . | . | . | 84 | . | . | 44µM
CO[C@@H]1CN(C)C(=O)c2ccc(NC(=O)c3ccccn3)cc2OC[C@@H](C)N(Cc2ccccn2)C[C@H]1C | . | . | . | 95 | . | . | 20µM
CN1CCN(C(=O)c2cc(-c3ccccc3)on2)CC1 | - | - | - | - | - | - | -
C/C=C/c1ccc(OC)c(OC(C)=O)c1 | - | - | - | - | - | - | .
COc1ccc(NC(=O)CSc2ccc3nnc(-c4ccccn4)n3n2)cc1 | - | - | - | 66 | - | - | -
CC(=NNC(=O)c1cc2c(s1)CCC(C)C2)c1ccncc1 (centres undefined) | . | . | - | . | . | . | .
COc1ccc(S(=O)(=O)N2CCOC2CNC(=O)C(=O)NCCCn2ccnc2)cc1OC (centres undefined) | - | - | - | 59 | - | - | -
SMILES | Mot1-301 SUMO | Cardiac RTF inh | UCH37 DUB inh | ARNT-TACC3 inh | cardiac RTF act | Efflux pump inh | AlphaScreen ctr | others
O=C(N/N=C/c1sc2ccccc2c1O)c1cccc2ccccc12 | - | - | . | 55 | - | - | 69µM
COC(=O)C[C@@H]1C[C@H]2c3cc(N(C)C)ccc3O[C@H]2[C@@H](CO)O1 | . | . | . | 67 | . | . | -
C=CCn1c(=C2C(=O)N(CC)C(=S)N2C)sc(=C2Sc3cc(OC)ccc3N2C)c1=O | . | . | - | . | . | . | .
Cc1ccc2nc(NCCCO)nc(-c3ccccc3)c2c1 | - | - | - | . | - | - | .
CN(C)CCCNC(=O)c1cc(C(=O)c2ccccc2)c[nH]1 | - | - | - | - | - | - | .
O=C(NN=Cc1c(O)ccc2ccccc12)c1cccnc1 | . | . | - | . | . | . | .
O=C(CSc1ccc2nnc(-c3ccccn3)n2n1)Nc1ccc(F)cc1F | - | - | - | 53 | - | - | -
